Data reported in PubChem BioAssay.
The source made the active and inactive calls.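 Rule for the calls, unless noted: active = viability at or below 30% in both replicate assays; inconclusive = viability at or below 30% in just one of the two assays; inactive = the rest.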

Experiments:
[1] = Her2 expression decrease, cell viability multiplex – SKBR3 breast tumor cells, AlphaScreen, ATP viability, primary screen (AID 461;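 active = Her2 level under about 52% in both replicate screens, with viability over 70% of control, limit read from the data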;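 for Her2 level: lower value means less Her2 protein in the cells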;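 for viability: percent of carrier control wells set as 100% viability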); settings: SKBR3 Her2 protein level, 18-24 h, measured here: SKBR3 viability, ATP luminescence, at 10 µM
[2] = target: Receptor tyrosine-protein kinase erbB-2 (Homo sapiens) (UniProt P04626); assay: as above; settings: 18-24 h, at 10 µM, stronger effect = lower value
Sequence of Receptor tyrosine-protein kinase erbB-2 (Homo sapiens) (P04626 whole entry, looked up): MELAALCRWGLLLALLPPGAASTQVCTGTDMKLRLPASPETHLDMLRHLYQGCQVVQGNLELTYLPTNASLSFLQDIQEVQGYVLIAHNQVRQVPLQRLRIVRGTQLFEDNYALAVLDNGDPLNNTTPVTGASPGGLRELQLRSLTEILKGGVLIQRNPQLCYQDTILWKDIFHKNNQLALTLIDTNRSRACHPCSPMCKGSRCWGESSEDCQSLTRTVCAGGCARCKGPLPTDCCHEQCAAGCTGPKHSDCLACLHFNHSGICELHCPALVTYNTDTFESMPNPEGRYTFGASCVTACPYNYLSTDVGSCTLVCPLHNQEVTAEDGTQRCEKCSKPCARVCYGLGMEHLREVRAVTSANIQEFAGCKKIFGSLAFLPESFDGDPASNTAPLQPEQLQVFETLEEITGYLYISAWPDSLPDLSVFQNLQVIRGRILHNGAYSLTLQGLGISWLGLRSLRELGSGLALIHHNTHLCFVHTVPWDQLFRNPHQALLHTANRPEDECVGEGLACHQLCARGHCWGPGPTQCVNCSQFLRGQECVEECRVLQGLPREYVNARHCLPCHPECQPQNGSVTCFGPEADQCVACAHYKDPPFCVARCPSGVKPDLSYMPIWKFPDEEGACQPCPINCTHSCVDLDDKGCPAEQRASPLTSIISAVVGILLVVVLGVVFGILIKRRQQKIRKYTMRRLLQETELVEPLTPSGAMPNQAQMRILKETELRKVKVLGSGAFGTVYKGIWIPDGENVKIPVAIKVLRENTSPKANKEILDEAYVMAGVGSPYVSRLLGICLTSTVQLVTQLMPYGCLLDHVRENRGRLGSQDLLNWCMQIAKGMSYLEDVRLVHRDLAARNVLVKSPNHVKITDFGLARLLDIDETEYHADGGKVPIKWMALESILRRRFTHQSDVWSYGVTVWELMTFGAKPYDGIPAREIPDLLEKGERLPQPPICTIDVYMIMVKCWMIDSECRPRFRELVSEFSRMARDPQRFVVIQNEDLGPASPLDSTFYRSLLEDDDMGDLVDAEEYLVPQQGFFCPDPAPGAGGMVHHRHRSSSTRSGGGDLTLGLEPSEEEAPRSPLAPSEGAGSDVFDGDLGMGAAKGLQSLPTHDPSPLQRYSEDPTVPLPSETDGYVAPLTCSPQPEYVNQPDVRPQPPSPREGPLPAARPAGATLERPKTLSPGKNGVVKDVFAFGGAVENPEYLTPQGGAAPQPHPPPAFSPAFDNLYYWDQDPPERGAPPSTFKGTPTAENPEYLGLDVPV

[3] = reduced viability of SK-BR-3 breast cancer cells – cell-based, 24 h, human, pilot screen (AID 572;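 active = viability at or below 10% of carrier control in both of two separate runs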;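 note: compound exposure lasted between 18 and 24 h rather than exactly 24 h; 100% = carrier-treated control wells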); settings: SK-BR-3 viability, CellTiter-Glo luminescence, at 10 µM, stronger effect = lower value
[4] = HUVEC growth inhibition – cell-based, human, primary screen (AID 575); settings: HUVEC proliferation, CellTiter-Glo luminescence, 72 h; at 10 µM; stronger effect = lower value;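 note: 100% = median of untreated cell wells with 0.1% DMSO on each plate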
How it was run: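 Timing: 72 h treatment at 37 °C; material: HUVEC primary cells; technique: CellTiter-Glo luminescence measuring cellular ATP; controls: vehicle and MePR control wells; measure: percent of median DMSO-control luminescence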

[5] = H69AR cell proliferation blockers – human, duplicate replicates, primary screen (AID 580;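 active = viability at or under a set limit in both replicates, limit being median viability minus 3 SD, cut at about 48% in these data, passing the limit was not always enough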;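 note: 100% = mean luminescence of untreated wells and 0% = no signal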); settings: H69AR lung tumor cells viability, ATP luminescence, 72 h; at 10 µM; stronger effect = lower value
[6] = MRP1 drug-resistance reversers in H69AR cells – cell-based, doxorubicin co-treatment, pilot screen (AID 601;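 active = viability loss from added drug above about 55%, and viability with drug at most 40%, in both replicates, limit read from the data, passing the limit was not always enough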); settings: CellTiter-Glo, 72 h, at 10 µM; for differential viability (reversal): stronger effect = higher value
[7] = yeast transport mutant growth inhibition pilot in 384-well plates, post-Golgi transport modulator project (AID 636; in the data active = inhibition above about 31%); settings: absorbance 615 nm, about 18 h, stronger effect = higher value
[8] = growth suppression of yeast trafficking mutant, preliminary HTS, modulators of trafficking downstream of Golgi apparatus project, 1536-format plate, OD 615 nm (AID 637; in the data active = inhibition above about 30%); settings: yeast transport mutant growth, absorbance 615 nm, 18 h; stronger effect = higher value
[9] = H69AR cells + 2 uM doxorubicin, measured here: viability with 2 uM doxorubicin, stronger effect = lower value
[10] = H69AR cells, compound alone cytotoxicity

Structure (SMILES)	viability [1] [%]	Her2 level [2]	viability [3]	viability [4]	viability [5]	differential viability (reversal) ([6]; H69AR cells + 2 uM doxorubicin)	viability [6, 9] [%]	viability [6, 10] [%]	inhibition [7]	inhibition [8]
COc1ccc(-n2ncc3c(NCc4ccccn4)ncnc32)cc1	98.5	97.5% (inactive)	98.5% (inactive)	102% (inactive)	90.5% (inactive)	3.51% (inactive)	87	90.5	-1.97% (inactive)	4.19% (inactive)
Cc1ccc(Nc2nc(CSc3nnnn3C)cs2)cc1	101	96% (inactive)	101% (inactive)	95.3% (inactive)	113% (inactive)	25.7% (inactive)	87.4	113	-7.24% (inactive)	-1.45% (inactive)
COc1ccc2c(c1)[nH]c1c(=O)n(CC3CCCO3)cnc12 (stereo not given)	86	94% (inactive)	86% (inactive)	97.2% (inactive)	90.5% (inactive)	-4.4% (inactive)	94.9	90.5	-3.42% (inactive)	-6.39% (inactive)
CN1CCN(CC(=O)Nc2ccc(Cl)cc2Cl)CC1	85.5	95% (inactive)	85.5% (inactive)	91.6% (inactive)	93.8% (inactive)	3.29% (inactive)	90.5	93.8	-3.29% (inactive)	2.74% (inactive)
CCC1CCCCN1S(=O)(=O)c1ccc(C(=O)Nc2nnc(-c3cccs3)o2)cc1 (stereo not given)	79.5	91.5% (inactive)	79.5% (inactive)	3.2% (active)	16.7% (active)	-28.1% (inactive)	44.9	16.7	-8.68% (inactive)	9.64% (inactive)
Cc1cc(C)n(C2=NS(=O)(=O)c3ccccc32)n1	86.5	115% (inactive)	86.5% (inactive)	108% (inactive)	101% (inactive)	6.08% (inactive)	95.2	101	3.07% (inactive)	5.08% (inactive)
CCOc1ccccc1NC(=O)CN(c1ccc(C)cc1)S(=O)(=O)c1c(C)noc1C	133	87% (inactive)	133% (inactive)	68.3% (inactive)	81% (inactive)	-9.07% (inactive)	90.1	81	-4.46% (inactive)	5.56% (inactive)
O=C(Oc1cccc2cccnc12)c1cccc(-n2cnnn2)c1	104	82% (inactive)	104% (inactive)	60.3% (inactive)	91.9% (inactive)	15.1% (inactive)	76.8	91.9	-2.53% (inactive)	5.97% (inactive)
N#CC1=C(N)OC(c2ccccc2)=C(C#N)C1c1ccc2c(c1)OCO2 (stereo not given)	95	108% (inactive)	95% (inactive)	85.5% (inactive)	93.8% (inactive)	13.3% (inactive)	80.6	93.8	-0.13% (inactive)	100% (active)
O=C(O)CCc1ccc(-c2cccs2)o1	94	86% (inactive)	94% (inactive)	95.9% (inactive)	95.9% (inactive)	4.25% (inactive)	91.6	95.9	-0.26% (inactive)	-5.67% (inactive)
Cc1nc(CNS(=O)(=O)c2ccc3c(c2)OCCO3)cs1	96	142% (inactive)	96% (inactive)	105% (inactive)	96.6% (inactive)	-0.265% (inactive)	96.9	96.6	2.24% (inactive)	9.51% (inactive)
O=C(OCC#CCSc1nnc(-c2ccccc2)o1)c1cccs1	130	92% (inactive)	130% (inactive)	98.3% (inactive)	94.9% (inactive)	12.1% (inactive)	82.8	94.9	-6.13% (inactive)	-4.92% (inactive)
CS(=O)(=O)Nc1ccc(C(=O)NCc2ccco2)cc1	88.5	106% (inactive)	88.5% (inactive)	104% (inactive)	103% (inactive)	2.3% (inactive)	101	103	-1.05% (inactive)	-5.16% (inactive)
Cc1nc(SCCC(=O)O)c2ccccc2n1	98	108% (inactive)	98% (inactive)	88.4% (inactive)	85.9% (inactive)	1.88% (inactive)	84	85.9	-0.26% (inactive)	-0.5% (inactive)
C=CCOc1ccc(/C=N/n2cncn2)cc1OC	85	112% (inactive)	85% (inactive)	103% (inactive)	94.6% (inactive)	8.46% (inactive)	86.2	94.6	9.86% (inactive)	16.8% (inactive)
